# From ChEMBL document CHEMBL1681740, “Quinolizidinone carboxylic acid selective M1 allosteric modulators: SAR in the piperidine series” (Bioorg Med Chem Lett, 2011)
# Where a chain is given by its changes, count along the chain named. Activity calls are given as the source filed them. The calls are words filed in the database; no cut-off is given here.
# Legend:
# [1] = target: T1, Muscarinic acetylcholine receptor M1 (Homo sapiens) (UniProt P11229); experiment: Positive allosteric modulation at human muscarinic M1 receptor expressing CHO cells assessed as potentiation of acetylcholine-induced calcium mobilization by FLIPR assay; type: functional, cell-based
# T1 sequence (whole entry): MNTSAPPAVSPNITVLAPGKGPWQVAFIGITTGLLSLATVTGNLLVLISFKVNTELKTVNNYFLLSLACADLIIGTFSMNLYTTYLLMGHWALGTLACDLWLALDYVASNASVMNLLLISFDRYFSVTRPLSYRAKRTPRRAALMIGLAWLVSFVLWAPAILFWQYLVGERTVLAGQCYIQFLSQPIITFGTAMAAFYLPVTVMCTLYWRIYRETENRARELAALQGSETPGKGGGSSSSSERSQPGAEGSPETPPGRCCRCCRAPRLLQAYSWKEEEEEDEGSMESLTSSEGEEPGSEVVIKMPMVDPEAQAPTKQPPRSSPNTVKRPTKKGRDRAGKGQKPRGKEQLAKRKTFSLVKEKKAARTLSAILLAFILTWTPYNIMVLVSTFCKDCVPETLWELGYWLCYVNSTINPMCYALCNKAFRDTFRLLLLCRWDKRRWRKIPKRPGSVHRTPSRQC
# Outline: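 CHO cells expressing human M1 receptor. Inflection point determined in the presence of an EC20 concentration of acetylcholine. Mean of at least two experiments; interassay variability ±30%.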
# [2] = Plasma protein binding in rat; type: ADME, cell-free; conditions: read-out: PPB (converted)
# [3] = Plasma protein binding in human; type: ADME, cell-free; conditions: read-out: PPB (converted)
# Brain = experiment: Drug uptake in Sprague-Dawley rat brain at 10 mg/kg, po; type: ADME, organism-based; parameters: dose 10 mg/kg, route oral; conditions: in vivo, read-out: Drug uptake
# Outline: (§1)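 Sprague-Dawley rats dosed orally at 10 mg/kg in 0.5% methocel. Drug levels measured by bioanalysis of plasma, brain and CSF; brain/plasma ratio derived from these. Interanimal variability under 20%.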
# [4] = Ratio of drug uptake in CSF to fraction unbound in plasma in rat; type: ADME, cell-free
# Outline: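 Sprague-Dawley rats, oral 10 mg/kg in 0.5% methocel. CSF level divided by unbound plasma level, with unbound plasma derived using rat plasma protein binding values.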
# Plasma [5] = experiment: Plasma concentration in Sprague-Dawley rat at 10 mg/kg, po; type: ADME, organism-based; parameters: dose 10 mg/kg, route oral; conditions: in vivo; outline: as §1
# [6] = Drug uptake in Sprague-Dawley rat CSF at 10 mg/kg, po; type: ADME, organism-based, Cerebrospinal fluid; parameters: dose 10 mg/kg, route oral; conditions: in vivo, read-out: Drug uptake; outline: as §1
# [7] = Ratio of drug uptake in brain to plasma in Sprague-Dawley rat at 10 mg/kg, po; type: ADME, organism-based; parameters: dose 10 mg/kg, route oral; conditions: read-out: BPR; outline: as §1
# [8] = target: Voltage-gated inwardly rectifying potassium channel KCNH2 (Homo sapiens, UniProt Q12809); experiment: Binding affinity to human ERG at <1 uM
# Chain of Voltage-gated inwardly rectifying potassium channel KCNH2 (Q12809 whole entry): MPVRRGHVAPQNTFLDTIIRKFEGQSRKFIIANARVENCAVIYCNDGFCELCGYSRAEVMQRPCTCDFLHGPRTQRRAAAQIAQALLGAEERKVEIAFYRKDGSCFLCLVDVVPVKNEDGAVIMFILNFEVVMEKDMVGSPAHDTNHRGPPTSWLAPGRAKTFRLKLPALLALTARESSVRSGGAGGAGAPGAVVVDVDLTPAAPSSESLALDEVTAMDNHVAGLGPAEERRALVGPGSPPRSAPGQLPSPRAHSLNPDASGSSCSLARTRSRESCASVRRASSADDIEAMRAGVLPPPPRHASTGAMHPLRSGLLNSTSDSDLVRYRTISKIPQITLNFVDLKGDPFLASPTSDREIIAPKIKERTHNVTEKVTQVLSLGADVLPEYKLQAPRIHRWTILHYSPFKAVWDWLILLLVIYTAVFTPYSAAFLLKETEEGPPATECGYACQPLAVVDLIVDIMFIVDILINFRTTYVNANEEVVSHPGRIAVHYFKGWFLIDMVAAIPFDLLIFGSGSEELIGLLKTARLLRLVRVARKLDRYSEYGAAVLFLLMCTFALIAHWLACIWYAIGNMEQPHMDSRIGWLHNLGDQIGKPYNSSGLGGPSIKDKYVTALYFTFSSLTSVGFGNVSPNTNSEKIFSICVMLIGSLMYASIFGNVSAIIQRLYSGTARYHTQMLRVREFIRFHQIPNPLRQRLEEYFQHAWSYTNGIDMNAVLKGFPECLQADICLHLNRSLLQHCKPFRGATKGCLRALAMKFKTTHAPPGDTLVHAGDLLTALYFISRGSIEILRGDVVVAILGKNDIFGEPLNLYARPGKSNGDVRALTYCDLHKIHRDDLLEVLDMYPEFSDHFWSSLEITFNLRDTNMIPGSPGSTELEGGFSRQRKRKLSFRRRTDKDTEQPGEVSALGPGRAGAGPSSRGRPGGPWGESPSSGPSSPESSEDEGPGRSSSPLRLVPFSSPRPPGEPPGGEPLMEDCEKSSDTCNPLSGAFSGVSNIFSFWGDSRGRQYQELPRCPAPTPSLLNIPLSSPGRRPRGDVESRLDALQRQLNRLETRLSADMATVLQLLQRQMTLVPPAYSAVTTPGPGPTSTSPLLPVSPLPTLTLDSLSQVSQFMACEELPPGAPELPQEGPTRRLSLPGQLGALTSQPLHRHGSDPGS
# Mus musculus [9] = experiment: Antiamnesic activity against in contextual fear conditioning B6SJL mouse modle assessed as reversal of scopolamine-induced episodic memory deficit in at 10 mg/kg; type: functional, organism-based; parameters: dose 10 mg/kg
# Outline: (§2)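 Contextual fear conditioning model of episodic memory in B6SJL mice; scopolamine-induced deficit; test agents given at 3, 10 and 30 mpk; read-out is reversal of the scopolamine deficit.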
# [10] = Distribution coefficient, log D of the compound; type: physicochemical; conditions: octanol/water
# [11] = target: T1, Muscarinic acetylcholine receptor M1 (Homo sapiens); experiment: Positive allosteric modulation at human muscarinic M1 receptor expressing CHO cells assessed as potentiation of acetylcholine-induced calcium mobilization at 0.1 to 1 uM by FLIPR assay; type: functional, cell-based
# Outline: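 Human M1-expressing CHO cells; calcium mobilization read-out. Acetylcholine dose–response curves run with modulator at rising concentrations from 0.1 to 1 μM; fold potentiation taken from the leftward shift of the curve.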
# Mus musculus [12] = experiment: Antiamnesic activity against in contextual fear conditioning B6SJL mouse modle assessed as reversal of scopolamine-induced episodic memory deficit in at 3 mg/kg; type: functional, organism-based; parameters: dose 3 mg/kg; outline: as §2
# Plasma [13] = experiment: Plasma concentration in B6SJL mouse at 30 mg/kg; type: ADME, organism-based; parameters: dose 30 mg/kg; conditions: in vivo
# Outline: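 Plasma drug levels in B6SJL mice measured after 30 mpk dosing in the contextual fear conditioning study.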
# Mus musculus [14] = experiment: Antiamnesic activity against in contextual fear conditioning B6SJL mouse modle assessed as reversal of scopolamine-induced episodic memory deficit in at 30 mg/kg; type: functional, organism-based; parameters: dose 30 mg/kg; outline: as §2
# [15] = Ratio of drug uptake in CSF to fraction unbound in plasma in wild type CF-1 mouse after 30 mins; type: ADME, cell-free; conditions: 0.5 h
# Outline: (§3)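 CF-1 mice, wild type and P-gp knockout, were treated with the compound. Plasma and CSF were collected 30 minutes after treatment. The value is the CSF concentration divided by the unbound plasma concentration (CSF/U plasma ratio), reported separately for each genotype.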
# [16] = Ratio of drug uptake in CSF to fraction unbound in plasma in P-gp knock out CF-1 mouse after 30 mins; type: ADME, cell-free; conditions: 0.5 h; outline: as §3
# [17] = target: T2, Muscarinic acetylcholine receptor M1 (Rattus norvegicus) (UniProt P08482); experiment: Positive allosteric modulation at rat muscarinic M1 receptor
# T2 sequence (whole entry): T1 sequence (whole entry) with A5V, T254S, P309S, R320K, A337G, I413V
SMILES,IP [1],also measured
O=C(O)c1cc(CN2CCc3cc(F)ccc3C2)c2ccccn2c1=O,0.78 µM,
O=C(O)c1cc(CN2CCC(c3ccc(F)cc3)CC2)c2ccccn2c1=O,1.7 µM,
O=C(O)c1cc(CN2CCC(c3ncccn3)CC2)c2ccccn2c1=O,13 µM,
Cc1ccc2c(c1)CCN(Cc1cc(C(=O)O)c(=O)n3ccccc13)C2,1.1 µM,
CCOC(=O)C1c2ccccc2CCN1Cc1cc(C(=O)O)c(=O)n2ccccc12 (stereo not drawn),0.34 µM,
COc1ccc(C2CCN(Cc3cc(C(=O)O)c(=O)n4ccccc34)CC2)cc1,4.3 µM,
O=C(O)c1cc(CN2CCc3ccccc3C2C2CCCCC2)c2ccccn2c1=O (stereo not drawn),> 100 µM,
O=C(O)c1cc(CN2CCC(c3cccc(F)n3)CC2)c2ccccn2c1=O,2.2 µM,
O=C(O)c1cc(CN2CCC(c3cncnc3)CC2)c2ccccn2c1=O,7 µM,
CCOC(=O)C1CN(Cc2cc(C(=O)O)c(=O)n3ccccc23)Cc2ccccc21 (stereo not drawn),3.6 µM,
O=C(O)c1cc(CN2CCc3ncncc3C2)c2ccccn2c1=O,1.8 µM,
COc1ccc2c(c1)CCN(Cc1cc(C(=O)O)c(=O)n3ccccc13)C2,1.4 µM,
O=C(O)c1cc(CN2CCc3ccccc3C2)c2ccccn2c1=O,1.7 µM,
O=C(O)c1cc(CN2CCc3c(Cl)cccc3C2)c2ccccn2c1=O,0.85 µM,
O=C(O)c1cc(CN2CCC(c3cc[nH]n3)CC2)c2ccccn2c1=O,1.5 µM,
N#Cc1ccc2c(c1)CCN(Cc1cc(C(=O)O)c(=O)n3ccccc13)C2,0.61 µM,
O=C(O)c1cc(CN2CCc3cc(-c4ccccc4)ccc3C2)c2ccccn2c1=O,0.56 µM,
O=C(O)c1cc(CN2CCc3cc(-c4ccncc4)ccc3C2)c2ccccn2c1=O,0.39 µM,
O=C(O)c1cc(CN2CCC(n3cccn3)CC2)c2ccccn2c1=O,0.78 µM,
N#Cc1ccc(C2CCN(Cc3cc(C(=O)O)c(=O)n4ccccc34)CC2)cc1,1.3 µM,
Cn1c(C2CCN(Cc3cc(C(=O)O)c(=O)n4ccccc34)CC2)nc2ccccc21,30 µM,
COC(=O)C1c2ccccc2CCN1Cc1cc(C(=O)O)c(=O)n2ccccc12 (stereo not drawn),1.7 µM,
O=C(O)c1cn(Cc2ccc3ccccc3c2)c2ccccc2c1=O,0.08 µM,
O=C(O)c1cc(CN2CCC(c3cccc(Cl)c3)CC2)c2ccccn2c1=O,0.91 µM,
O=C(O)c1cc(CN2CCC(c3ccc(F)nc3)CC2)c2ccccn2c1=O,2.1 µM,
O=C(O)c1cc(CN2CCc3ccccc3C2c2ccncc2)c2ccccn2c1=O (stereo not drawn),0.053 µM,fraction unbound [2]: 0.06; fraction unbound [3]: 0.04; concentration (Brain): 1340 nM; Ratio [4]: 0.37; concentration (Plasma [5]): 9780 nM; concentration [6]: 230 nM; Kp [7]: 0.14; Activity [8]: Active
O=C(O)c1cc(CN2CCC(n3ccnc3)CC2)c2ccccn2c1=O,1.9 µM,

SMILES,IP [1],also measured
O=C(O)c1cc(CN2CCC(n3nnc4ccccc43)CC2)c2ccccn2c1=O,6 µM,
Cc1ccc(C2CCN(Cc3cc(C(=O)O)c(=O)n4ccccc34)CC2)cc1,1.7 µM,Activity (Mus musculus [9]): inactive; fraction unbound [2]: 0.11; fraction unbound [3]: 0.09; logD [10]: 2.97; Activity [11]: Active; concentration (Brain): 5780 nM; Activity (Mus musculus [12]): inactive; Ratio [4]: 0.7; concentration (Plasma [5]): 915 nM; concentration [6]: 28 nM; Kp [7]: 6; concentration (Plasma [13]): 31000 nM; Activity (Mus musculus [14]): inactive; Ratio [15]: 0.37; Ratio [16]: 0.42; IP [17]: 760 nM
O=C(O)c1cc(CN2CCC(n3cnc4ccccc43)CC2)c2ccccn2c1=O,0.55 µM,fraction unbound [2]: 0.24; fraction unbound [3]: 0.21; logD [10]: 0.92
O=C(O)c1cc(CN2CCc3ccccc3C2c2ccccc2F)c2ccccn2c1=O (stereo not drawn),0.15 µM,
O=C(O)c1cc(CN2CCc3ncccc3C2)c2ccccn2c1=O,0.83 µM,
O=C(O)c1cc(CN2CCc3ccncc3C2)c2ccccn2c1=O,1.7 µM,
CCOC(=O)C1Cc2ccccc2CN1Cc1cc(C(=O)O)c(=O)n2ccccc12 (stereo not drawn),> 100 µM,
O=C(O)c1cc(CN2CCC(c3ccncn3)CC2)c2ccccn2c1=O,4.3 µM,
O=C(O)c1cc(CN2CCc3ccc(Cl)cc3C2)c2ccccn2c1=O,0.63 µM,
O=C(O)c1cc(CN2CCC(c3cccc(F)c3)CC2)c2ccccn2c1=O,1.5 µM,
O=C(O)c1cc(CN2CCc3cnccc3C2)c2ccccn2c1=O,0.9 µM,
O=C(O)c1cc(CN2CCc3cc(Br)ccc3C2)c2ccccn2c1=O,0.63 µM,
O=C(O)c1cc(CN2CCC(c3ccncc3)CC2)c2ccccn2c1=O,0.95 µM,
O=C(O)c1cc(CN2CCC(c3nc4ccccc4[nH]3)CC2)c2ccccn2c1=O,0.12 µM,fraction unbound [2]: 0.23; fraction unbound [3]: 0.18; concentration (Plasma [5]): 132 nM
O=C(O)c1cc(CN2CCC(c3ccc(Br)cc3)CC2)c2ccccn2c1=O,1.2 µM,
O=C(O)c1cc(CN2CCc3cc(Cl)ccc3C2)c2ccccn2c1=O,0.33 µM,Activity (Mus musculus [9]): inactive; fraction unbound [2]: 0.04; fraction unbound [3]: 0.02; logD [10]: 2.37; Activity [11]: Active; concentration (Brain): 3690 nM; Activity (Mus musculus [12]): inactive; Ratio [4]: 0.63; concentration (Plasma [5]): 4240 nM; concentration [6]: 86 nM; Kp [7]: 0.86; concentration (Plasma [13]): 16000 nM; Activity (Mus musculus [14]): inactive
O=C(O)c1cc(CN2CCC(c3ccc(C(F)(F)F)cc3)CC2)c2ccccn2c1=O,0.46 µM,
N#Cc1ccc(N2CCN(Cc3cc(C(=O)O)c(=O)n4ccccc34)CC2)cc1,0.52 µM,Ratio [4]: 0.42
O=C(O)c1cc(CN2CCC(c3ccccc3)CC2)c2ccccn2c1=O,1.3 µM,
O=C(O)c1cc(CN2CCC(c3cnccn3)CC2)c2ccccn2c1=O,11 µM,
O=C(O)c1cc(CN2CCC(c3cccnc3F)CC2)c2ccccn2c1=O,0.84 µM,
CSc1ccc2c(c1)CCN(Cc1cc(C(=O)O)c(=O)n3ccccc13)C2,> 10 µM,
O=C(O)c1cc(CN2CCC(n3ccnn3)CC2)c2ccccn2c1=O,1.7 µM,
O=C(O)c1cc(CN2CCc3ccccc3C2c2cccs2)c2ccccn2c1=O (stereo not drawn),0.6 µM,
O=C(O)c1cc(CN2CCC(c3ccc(Cl)cc3)CC2)c2ccccn2c1=O,0.77 µM,
O=C(O)c1cc(CN2CCC(c3ccccc3F)CC2)c2ccccn2c1=O,1.7 µM,
O=C(O)c1cc(CN2CCc3ccccc3C2c2ccccc2)c2ccccn2c1=O (stereo not drawn),0.56 µM,
